Legend:
Staphylococcus aureus [1] = experiment: Antibacterial activity against methicillin-resistant Staphylococcus aureus NCTC 10442 incubated for 24 hrs by CLSI method; format: functional; settings: NCTC 10442, 24 h
Procedure, shortened: (§1)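 Broth microdilution per CLSI aerobic guidance in Mueller Hinton broth, ambient air, 35 °C for 24 h. DMSO stocks were diluted in water, then serially diluted with double-strength broth inoculum added, for final 0.25–128 μg/mL. […] MIC was read visually as the lowest concentration inhibiting growth; the modal value of triplicates was recorded.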

Staphylococcus aureus [2] = experiment: Antimicrobial activity against Staphylococcus aureus ATCC 29213 incubated for 24 hrs by CLSI method; format: functional; settings: ATCC 29213, 24 h; procedure, shortened: as §1
Clostridioides difficile [3] = experiment: Antibacterial activity against Clostridium difficile NSW132 RT027 incubated for 48 hrs by CLSI method; format: functional; settings: NSW132 RT027, 48 h
Procedure, shortened: (§2)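 Broth microdilution per CLSI anaerobe method in pre-reduced (2-4 h) Brucella broth with haemin and vitamin K, 35 °C anaerobically for 48 h. Compounds from 5 mg/mL DMSO stocks, twofold dilutions in water mixed with double-strength broth; final 0.25–128 μg/mL. […] Triplicate; modal MIC read visually as lowest concentration inhibiting growth.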

Streptococcus pneumoniae = experiment: Antibacterial activity against Streptococcus pneumoniae ATCC 49619 incubated for 24 hrs by CLSI method; format: functional; settings: ATCC 49619, 24 h
Procedure, shortened: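 CLSI broth microdilution in MHB with 2.5% lysed horse blood, 5% CO2, 35 °C, 24 h. Compounds from 5 mg/mL DMSO stocks diluted in water plus double-strength broth; final 0.25–128 μg/mL. […] Triplicate; modal MIC read visually as lowest growth-inhibiting concentration.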

Clostridioides difficile [4] = experiment: Antibacterial activity against Clostridium difficile ATCC 700057 incubated for 48 hrs by CLSI method; format: functional; settings: ATCC 700057, 48 h; procedure, shortened: as §2
Enterococcus faecalis = experiment: Antibacterial activity against Enterococcus faecalis ATCC 29212 incubated for 24 hrs by CLSI method; format: functional; settings: ATCC 29212, 24 h
Escherichia coli = experiment: Antibacterial activity against Escherichia coli ATCC 25922 incubated for 18 hrs by CLSI method; format: functional; settings: ATCC 25922, 18 h
Procedure, shortened: (§3)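 Screen run by CO-ADD: mid-log cultures in cation-adjusted MHB, 5 × 10^5 CFU/mL, compounds at up to 32 μg/mL in 1:2 serial dilutions (8 steps), final DMSO ≤0.5%, duplicate. 37 °C for 18 h without shaking; OD600 read against media-only and untreated-bacteria references. MIC = lowest concentration giving ≥80% inhibition; colistin standard.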

Staphylococcus aureus [5] = experiment: Antimicrobial activity against Staphylococcus aureus ATCC 43300 incubated for 18 hrs by CLSI method; format: functional; settings: ATCC 43300, 18 h
[6] = Cytotoxicity against human HEK293 cells assessed as reduction in cell growth incubated for 20 hrs by resazurin dye-based fluorometric assay
Procedure, shortened: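 HEK293 cells, 5000 per well in DMEM + 10% FBS, exposed to compounds (top 32 μg/mL, 1:2 serial dilution ×8, ≤0.5% DMSO, duplicate) for 20 h at 37 °C, 5% CO2. Resazurin added (2.3 μg/mL final), 3 h further; fluorescence ex 560/em 590 nm. CC50 from sigmoidal dose-response fit against log concentration; tamoxifen standard.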

Klebsiella pneumoniae = experiment: Antibacterial activity against Klebsiella pneumoniae 700603 incubated for 18 hrs by CLSI method; format: functional; settings: Klebsiella pneumoniae, 700603, 18 h; procedure, shortened: as §3
Pseudomonas aeruginosa = experiment: Antimicrobial activity against Pseudomonas aeruginosa ATCC 27853 incubated for 18 hrs by CLSI method; format: functional; settings: ATCC 27853, 18 h; procedure, shortened: as §3
Acinetobacter baumannii = experiment: Antimicrobial activity against Acinetobacter baumannii ATCC 19606 incubated for 18 hrs by CLSI method; format: functional; settings: ATCC 19606 = CIP 70.34 = JCM 6841, 18 h; procedure, shortened: as §3

CC(C)CCOc1ccc2ccccc2c1-c1c(OCc2cn(C[C@@H](CCCCN)NC(=O)[C@@H](CCCNC(=N)N)NC(=O)OCC3c4ccccc4-c4ccccc43)nn2)ccc2ccccc12.Cl.Cl
MIC (Staphylococcus aureus [1]): 8 µg/mL
MIC (Staphylococcus aureus [2]): 8 µg/mL
MIC (Clostridioides difficile [3]): 64 µg/mL
MIC (Streptococcus pneumoniae): 8 µg/mL
MIC (Clostridioides difficile [4]): 32 µg/mL
MIC (Enterococcus faecalis): 8 µg/mL

CC(C)CCOc1ccc2ccccc2c1-c1c(OCc2cn(C[C@@H](CCCCN)NC(=O)C3=CCCCC3)nn2)ccc2ccccc12.Cl
MIC (Staphylococcus aureus [1]): 8 µg/mL
MIC (Staphylococcus aureus [2]): 8 µg/mL
MIC (Clostridioides difficile [3]): 32 µg/mL
MIC (Streptococcus pneumoniae): 16 µg/mL
MIC (Clostridioides difficile [4]): 32 µg/mL
MIC (Enterococcus faecalis): 8 µg/mL

CC(C)CCOc1ccc2ccccc2c1-c1c(OCc2cn(C[C@@H](CCCCN)NC(=O)[C@@H](CCCNC(=N)N)n3cc(CCc4ccccc4)nn3)nn2)ccc2ccccc12.Cl.Cl
MIC (Staphylococcus aureus [1]): 4 µg/mL
MIC (Staphylococcus aureus [2]): 4 µg/mL
MIC (Clostridioides difficile [3]): 16 µg/mL
MIC (Streptococcus pneumoniae): 4 µg/mL
MIC (Escherichia coli): > 32 µg/mL
MIC (Staphylococcus aureus [5]): 4 µg/mL
CC50 at 20 h [6]: > 32 µg/mL
MIC (Klebsiella pneumoniae): > 32 µg/mL
MIC (Pseudomonas aeruginosa): 32 µg/mL
MIC (Clostridioides difficile [4]): 16 µg/mL
MIC (Enterococcus faecalis): 4 µg/mL
MIC (Acinetobacter baumannii): 32 µg/mL

CC(C)CCOc1ccccc1-c1ccccc1OCc1cn(C[C@@H](CCCCN)NC(=O)[C@@H](CCCNC(=N)N)n2cc(CCc3ccccc3)nn2)nn1.Cl.Cl
MIC (Staphylococcus aureus [1]): 4 µg/mL
MIC (Staphylococcus aureus [2]): 4 µg/mL
MIC (Clostridioides difficile [3]): 8 µg/mL
MIC (Streptococcus pneumoniae): 8 µg/mL
MIC (Escherichia coli): 8 µg/mL
MIC (Staphylococcus aureus [5]): 2 µg/mL
CC50 at 20 h [6]: > 32 µg/mL
MIC (Klebsiella pneumoniae): 16 µg/mL
MIC (Pseudomonas aeruginosa): 8 µg/mL
MIC (Clostridioides difficile [4]): 8 µg/mL
MIC (Enterococcus faecalis): 8 µg/mL
MIC (Acinetobacter baumannii): 16 µg/mL

CC(C)CCOc1ccccc1-c1ccccc1OCc1cn(C[C@@H](CCCNC(=N)N)NC(=O)[C@@H](CCCCN)n2cc(C3CCCCC3)nn2)nn1.Cl.Cl
MIC (Staphylococcus aureus [1]): 4 µg/mL
MIC (Staphylococcus aureus [2]): 4 µg/mL
MIC (Clostridioides difficile [3]): 32 µg/mL
MIC (Streptococcus pneumoniae): 4 µg/mL
MIC (Escherichia coli): 8 µg/mL
MIC (Staphylococcus aureus [5]): 4 µg/mL
CC50 at 20 h [6]: 15.3 µg/mL
MIC (Klebsiella pneumoniae): 32 µg/mL
MIC (Pseudomonas aeruginosa): 8 µg/mL
MIC (Clostridioides difficile [4]): 32 µg/mL
MIC (Enterococcus faecalis): 8 µg/mL
MIC (Acinetobacter baumannii): 8 µg/mL

CC(C)CCOc1ccc2ccccc2c1-c1c(OCc2cn(C[C@@H](CCCNC(=N)N)NC(=O)OCc3ccccc3)nn2)ccc2ccccc12.Cl
MIC (Staphylococcus aureus [1]): 4 µg/mL
MIC (Staphylococcus aureus [2]): 4 µg/mL
MIC (Clostridioides difficile [3]): 32 µg/mL
MIC (Streptococcus pneumoniae): 8 µg/mL
MIC (Escherichia coli): > 32 µg/mL
MIC (Staphylococcus aureus [5]): 4 µg/mL
CC50 at 20 h [6]: 13.8 µg/mL
MIC (Klebsiella pneumoniae): > 32 µg/mL
MIC (Pseudomonas aeruginosa): > 32 µg/mL
MIC (Clostridioides difficile [4]): 32 µg/mL
MIC (Enterococcus faecalis): 8 µg/mL
MIC (Acinetobacter baumannii): > 32 µg/mL

CC(C)CCOc1ccccc1-c1ccccc1OCc1cn(C[C@@H](CCCNC(=N)N)NC(=O)CCc2ccccc2)nn1.Cl
MIC (Staphylococcus aureus [1]): 16 µg/mL
MIC (Staphylococcus aureus [2]): 16 µg/mL
MIC (Clostridioides difficile [3]): 16 µg/mL
MIC (Streptococcus pneumoniae): 32 µg/mL
MIC (Escherichia coli): > 32 µg/mL
MIC (Staphylococcus aureus [5]): 16 µg/mL
CC50 at 20 h [6]: > 32 µg/mL
MIC (Klebsiella pneumoniae): > 32 µg/mL
MIC (Pseudomonas aeruginosa): > 32 µg/mL
MIC (Clostridioides difficile [4]): 128 µg/mL
MIC (Enterococcus faecalis): 16 µg/mL
MIC (Acinetobacter baumannii): > 32 µg/mL

CC(C)CCOc1ccccc1-c1ccccc1OCc1cn(C[C@@H](CCCCN)NC(=O)[C@@H](CCCNC(=N)N)n2cc(Cc3ccccc3)nn2)nn1.Cl.Cl
MIC (Staphylococcus aureus [1]): 8 µg/mL
MIC (Staphylococcus aureus [2]): 8 µg/mL
MIC (Clostridioides difficile [3]): 16 µg/mL
MIC (Streptococcus pneumoniae): 4 µg/mL
MIC (Escherichia coli): 16 µg/mL
MIC (Staphylococcus aureus [5]): 4 µg/mL
CC50 at 20 h [6]: 21.9 µg/mL
MIC (Klebsiella pneumoniae): 16 µg/mL
MIC (Pseudomonas aeruginosa): 16 µg/mL
MIC (Clostridioides difficile [4]): 16 µg/mL
MIC (Enterococcus faecalis): 16 µg/mL
MIC (Acinetobacter baumannii): 8 µg/mL

CC(C)CCOc1ccc2ccccc2c1-c1c(OCc2cn(C[C@@H](CCCCN)NC(=O)c3cccs3)nn2)ccc2ccccc12.Cl
MIC (Staphylococcus aureus [1]): 8 µg/mL
MIC (Staphylococcus aureus [2]): 8 µg/mL
MIC (Clostridioides difficile [3]): 64 µg/mL
MIC (Streptococcus pneumoniae): 16 µg/mL
MIC (Clostridioides difficile [4]): 32 µg/mL
MIC (Enterococcus faecalis): 8 µg/mL

CC(C)CCOc1ccc2ccccc2c1-c1c(OCc2cn(C[C@@H](CCCCN)NC(=O)c3ccc4ccccc4c3)nn2)ccc2ccccc12.Cl
MIC (Staphylococcus aureus [1]): 16 µg/mL
MIC (Staphylococcus aureus [2]): 16 µg/mL
MIC (Clostridioides difficile [3]): 64 µg/mL
MIC (Streptococcus pneumoniae): 32 µg/mL
MIC (Clostridioides difficile [4]): 64 µg/mL
MIC (Enterococcus faecalis): 8 µg/mL

CC(C)CCOc1ccc2ccccc2c1-c1c(OCc2cn(C[C@@H](CCCCN)NC(=O)CC(C)C)nn2)ccc2ccccc12.Cl
MIC (Staphylococcus aureus [1]): 8 µg/mL
MIC (Staphylococcus aureus [2]): 8 µg/mL
MIC (Clostridioides difficile [3]): 32 µg/mL
MIC (Streptococcus pneumoniae): 16 µg/mL
MIC (Clostridioides difficile [4]): 16 µg/mL
MIC (Enterococcus faecalis): 8 µg/mL
